# Laboratory results reported in ChEMBL document CHEMBL1144643, “Optimization of imidazole amide derivatives as cannabinoid-1 receptor antagonists for the treatment of obesity” (Bioorg Med Chem Lett, 2007).
# Calls of active or inactive are those of the source. The calls are words filed in the database; no cut-off is given here.
# How the values were obtained:
# Cannabinoid receptor 1 [1] = molecular target: T1, Cannabinoid receptor 1 (Homo sapiens, UniProt P21554); assay: biochemical; type: cell-based, HEK293
# T1 sequence (P21554 whole entry): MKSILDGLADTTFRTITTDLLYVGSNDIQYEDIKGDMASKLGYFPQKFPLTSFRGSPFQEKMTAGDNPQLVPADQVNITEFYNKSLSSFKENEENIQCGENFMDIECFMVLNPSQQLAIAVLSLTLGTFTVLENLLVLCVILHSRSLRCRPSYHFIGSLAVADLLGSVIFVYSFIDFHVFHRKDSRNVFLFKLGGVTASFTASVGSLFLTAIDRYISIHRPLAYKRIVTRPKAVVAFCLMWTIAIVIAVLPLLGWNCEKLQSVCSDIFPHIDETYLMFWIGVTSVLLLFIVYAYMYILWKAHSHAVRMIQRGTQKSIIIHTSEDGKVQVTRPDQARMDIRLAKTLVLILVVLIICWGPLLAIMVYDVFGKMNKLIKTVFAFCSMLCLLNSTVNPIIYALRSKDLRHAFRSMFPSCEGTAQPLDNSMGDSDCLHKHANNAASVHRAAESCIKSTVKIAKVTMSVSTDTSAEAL
# Cannabinoid receptor 2 = Cannabinoid receptor 2 (Homo sapiens, UniProt P34972); assay: Displacement of [3H][…] from human CB2 receptor expressed in HEK293 cells; type: cell-based
# Chain of Cannabinoid receptor 2 (P34972 whole entry): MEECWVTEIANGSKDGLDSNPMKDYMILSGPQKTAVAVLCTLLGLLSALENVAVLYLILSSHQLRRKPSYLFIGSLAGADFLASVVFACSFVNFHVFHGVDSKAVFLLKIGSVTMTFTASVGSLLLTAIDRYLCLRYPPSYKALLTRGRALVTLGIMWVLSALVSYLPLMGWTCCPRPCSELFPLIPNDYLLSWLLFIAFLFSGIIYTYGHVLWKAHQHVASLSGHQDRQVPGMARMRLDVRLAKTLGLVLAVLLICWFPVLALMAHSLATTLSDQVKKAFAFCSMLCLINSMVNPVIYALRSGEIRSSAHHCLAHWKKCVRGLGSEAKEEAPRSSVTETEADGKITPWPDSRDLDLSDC
# How it was run: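 HEK 293 membranes expressing human CB-2 (3.3 µg protein) incubated with 0.3 nM [3H]CP 55940 and varying competitor concentrations. Binding buffer: 50 mM Tris pH 7.4, 2.5 mM EDTA, 5 mM MgCl2, 0.1% fatty-acid-free BSA; 90 min at 30 °C with shaking. Nonspecific binding defined with 10 µM WIN 55212-2. Filtered through GF/C plates, read by scintillation counting. Nonlinear regression; mean of two or more triplicate runs.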
# Cannabinoid receptor 1 [2] = molecular target: T1, Cannabinoid receptor 1; assay: Antagonist activity at human CB1 receptor expressed in CHOK1 cells assessed as inhibition of forskolin-stimulated cAMP levels; type: functional, cell-based; conditions: CHO-K1
# How it was run: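 Incubated 20 min at 37 °C with graded agonist plus 3 µM forskolin (final), with or without a fixed antagonist concentration. cAMP measured by scintillation proximity assay. Kb from the agonist EC50 concentration ratio: pKb = log(CR−1) − log B.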
# Rattus norvegicus [3] = assay: Reduction of body weight in Zucker fa/fa rat at 10 mg/kg, po after 8 days; type: functional; parameters: scale not given: the % may be the effect or the level left
# How it was run: (§1)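 Two-day baseline body weight and 24 h food and water intake, then weight-matched into groups. Daily oral dose of 1, 5 or 10 mg/kg suspension (2 mL/kg) before the nocturnal feeding phase. Body weight recorded daily; change versus vehicle-treated rats.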
# Rattus norvegicus [4] = assay: Reduction of food intake in fasted-refed Wistar rat at 10 mg/kg, po after 3 hrs; type: functional; parameters: scale not given: the % may be the effect or the level left
# How it was run: (§2)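 Male Wistar rats, individually housed on mesh floors, 12-h/12-h light/dark cycle, fasted overnight (18 h). Single oral dose of vehicle or compound at 10 mg/kg (2 mL/kg), vehicle 30% cyclodextrin or PEG/MSA, 1 h before re-feeding. Cumulative food intake recorded at 30, 60, 90, 180 and 240 min, corrected for spillage. 10 rats per group; percent reduction versus vehicle.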
# Rattus norvegicus [5] = assay: Reduction of body weight in Zucker fa/fa rat at 1 mg/kg, po after 13 days; type: functional, Zuker fa/fa; parameters: scale not given: the % may be the effect or the level left
# How it was run: as §1
# Rattus norvegicus [6] = assay: Reduction of body weight in Zucker fa/fa rat at 5 mg/kg, po after 13 days; type: functional; parameters: scale not given: the % may be the effect or the level left
# How it was run: as §1
# Rattus norvegicus [7] = assay: Reduction of food intake in fasted-refed Wistar rat at 10 mg/kg, po after 4 hrs; type: functional; parameters: scale not given: the % may be the effect or the level left
# How it was run: as §2
# Rattus norvegicus [8] = assay: Reduction of body weight in Zucker fa/fa rat at 10 mg/kg, po after 13 days; type: functional; parameters: scale not given: the % may be the effect or the level left
# How it was run: as §1
# Rattus norvegicus [9] = assay: Reduction of food intake in fasted-refed Wistar rat at 10 mg/kg, po after 1.5 hrs; type: functional; parameters: scale not given: the % may be the effect or the level left
# How it was run: as §2
# Rattus norvegicus [10] = assay: Reduction of food intake in fasted-refed Wistar rat at 10 mg/kg, po after 1 hr; type: functional; parameters: scale not given: the % may be the effect or the level left
# How it was run: as §2
# Rattus norvegicus [11] = assay: Reduction of food intake in fasted-refed Wistar rat at 10 mg/kg, po after 0.5 hrs; type: functional; parameters: scale not given: the % may be the effect or the level left
# How it was run: as §2
# [12] = Cmax in Wistar rat plasma at 10 mg/kg, po; type: ADME, organism-based; parameters: dose 10 mg/kg, route oral
# How it was run: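 Wistar rats dosed orally at 10 mg/kg, typically as a 30% cyclodextrin suspension or as a suspension in PEG400/25 mM methanesulfonic acid (80:20). Plasma levels sampled typically at 0.5, 1 and 2 h after dosing; Cmax taken from these time points.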
# Rattus norvegicus [13] = assay: Reduction of food intake in fasted-refed Wistar rat at 10 mg/kg, po after 0.5 to 4 hrs; type: functional; parameters: scale not given: the % may be the effect or the level left
# How it was run: as §2
# [14] = Drug level in Wistar rat brain at 10 mg/kg, po after 2 hrs; type: ADME, organism-based; parameters: dose 10 mg/kg, route oral; conditions: read-out: Drug uptake
# How it was run: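 Brain levels measured 2 h after a 10 mg/kg oral dose to Wistar rats, within pharmacokinetic screening; oral vehicle was PEG/MSA suspension.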
# Rattus norvegicus [15] = assay: Effect on cumulative food intake in fasted-refed Wistar rat assessed as appetite suppression at 10 mg/kg, po; type: functional, organism-based; parameters: dose 10 mg/kg
# How it was run: as §2
smiles,measurement,setting,value
CN(C(=O)c1cn(-c2ccc(Cl)cc2)c(-c2ccccc2Cl)n1)C1CCCCC1,Ki,Cannabinoid receptor 1 [1],34 nM
O=C(N[C@H]1c2ccccc2C[C@H]1O)c1cn(-c2ccc(Cl)cc2)c(-c2ccccc2Cl)n1,Ki,Cannabinoid receptor 2,1200 nM
same,Kb,Cannabinoid receptor 1 [2],2.2 nM
same,Ki,Cannabinoid receptor 1 [1],6.3 nM
CCc1c(C(=O)N[C@H]2CCCC[C@@H]2O)nc(-c2ccccc2Cl)n1-c1ccc(Br)cc1,Ki,Cannabinoid receptor 2,2700 nM
same,Activity,Rattus norvegicus [3],5.6%
same,Kb,Cannabinoid receptor 1 [2],13 nM
same,Activity,Rattus norvegicus [4],52%
same,Ki,Cannabinoid receptor 1 [1],3.7 nM
same,Activity,Rattus norvegicus [5],-1.9%
same,Activity,Rattus norvegicus [6],-6.1%
same,Activity,Rattus norvegicus [7],35%
same,Activity,Rattus norvegicus [8],-10.6%
same,Activity,Rattus norvegicus [9],62%
same,Activity,Rattus norvegicus [10],64%
same,Activity,Rattus norvegicus [11],63%
same,Cmax,[12],2100 nM
Cc1ccccc1-c1nc(C(=O)NC2CCCCC2)cn1-c1ccc(Cl)cc1,Ki,Cannabinoid receptor 2,> 1000 nM
same,Kb,Cannabinoid receptor 1 [2],7.3 nM
same,Ki,Cannabinoid receptor 1 [1],21 nM
O=C(N[C@H]1Cc2ccccc2[C@@H]1O)c1cn(-c2ccc(Cl)cc2)c(-c2ccccc2Cl)n1 (racemic),Ki,Cannabinoid receptor 1 [1],41 nM
O=C(NC1CCCCC1O)c1cn(-c2ccc(Cl)cc2)c(-c2ccc(Cl)cc2Cl)n1 (racemic),Ki,Cannabinoid receptor 2,1100 nM
same,Activity,Rattus norvegicus [13],21%
same,Kb,Cannabinoid receptor 1 [2],4.4 nM
same,Ki,Cannabinoid receptor 1 [1],22 nM
O=C(N[C@H]1c2ccccc2C[C@@H]1O)c1cn(-c2ccc(Cl)cc2)c(-c2ccccc2Cl)n1 (racemic),Ki,Cannabinoid receptor 1 [1],22 nM
O=C(NC1CCCCC1)c1cn(-c2cccnc2)c(-c2ccccc2Cl)n1,Ki,Cannabinoid receptor 1 [1],1100 nM
Cc1c(C(=O)N[C@H]2CCCC[C@@H]2O)nc(-c2ccccc2Cl)n1-c1ccc(Cl)cc1,Ki,Cannabinoid receptor 1 [1],6.9 nM
O=C(N[C@@H]1CCCC[C@H]1O)c1cn(-c2ccc(Cl)cc2)c(-c2ccccc2Cl)n1,Kb,Cannabinoid receptor 1 [2],22 nM
same,Ki,Cannabinoid receptor 1 [1],97 nM
CC1CCC(n2cc(C(=O)NC3CCCCC3)nc2-c2ccccc2Cl)CC1 (stereo not given),Ki,Cannabinoid receptor 1 [1],17 nM
O=C(NC1CCCCC1)c1cn(-c2ccc(F)cc2)c(-c2ccc(Cl)cc2Cl)n1,Ki,Cannabinoid receptor 1 [1],8.2 nM
COc1ccc(-n2cc(C(=O)NC3CCCCC3)nc2-c2ccc(Cl)cc2Cl)cc1,Ki,Cannabinoid receptor 1 [1],4.9 nM
CCc1ccccc1-c1nc(C(=O)NC2CCCCC2)cn1-c1ccc(Cl)cc1,Ki,Cannabinoid receptor 1 [1],39 nM
N[C@H]1CCCC[C@@H]1NC(=O)c1cn(-c2ccc(Cl)cc2)c(-c2ccc(Cl)cc2Cl)n1,Ki,Cannabinoid receptor 1 [1],270 nM
O=C(NC1CCCCC1)c1cn(-c2ccc(Cl)cc2)c(-c2cc(Cl)ccc2Cl)n1,Ki,Cannabinoid receptor 1 [1],25 nM
CN[C@H]1CCCC[C@@H]1NC(=O)c1cn(-c2ccc(Cl)cc2)c(-c2ccc(Cl)cc2Cl)n1,Ki,Cannabinoid receptor 1 [1],620 nM
CC(C)c1c(C(=O)N[C@H]2CCCC[C@@H]2O)nc(-c2ccccc2Cl)n1-c1ccc(Cl)cc1,Ki,Cannabinoid receptor 1 [1],18 nM
O=C(NC1CCCCC1)c1cn(-c2ccc(F)cc2)c(-c2ccccc2Cl)n1,Ki,Cannabinoid receptor 1 [1],20 nM
O=C(N[C@H]1CCCC[C@@H]1O)c1nc(-c2ccccc2Cl)n(-c2ccc(Cl)cc2)c1Br,Ki,Cannabinoid receptor 1 [1],19 nM
Cc1ccc(-n2cc(C(=O)NC3CCCCC3)nc2-c2ccccc2Cl)cc1,Ki,Cannabinoid receptor 1 [1],4.6 nM
CCc1c(C(=O)N[C@H]2CCCC[C@@H]2O)nc(-c2ccccc2Cl)n1-c1ccc(Cl)cc1,Ki,Cannabinoid receptor 2,2300 nM
N[C@@H]1CCCC[C@H]1NC(=O)c1cn(-c2ccc(Cl)cc2)c(-c2ccc(Cl)cc2Cl)n1,Ki,Cannabinoid receptor 1 [1],940 nM
Cc1ccc(-n2cc(C(=O)NC3CCCCC3)nc2-c2ccc(Cl)cc2Cl)cc1,Ki,Cannabinoid receptor 1 [1],1.9 nM
O=C(NC1CCCCC1)c1cn(-c2ccc(Cl)cc2)c(-c2ccccc2Cl)n1,Ki,Cannabinoid receptor 2,2300 nM
same,Kb,Cannabinoid receptor 1 [2],11 nM
same,Ki,Cannabinoid receptor 1 [1],2.2 nM
Cc1ccc(-c2nc(C(=O)NC3CCCCC3)cn2-c2ccc(Cl)cc2)c(C)c1,Ki,Cannabinoid receptor 1 [1],7.2 nM
COc1ccc(-n2cc(C(=O)NC3CCCCC3)nc2-c2ccccc2Cl)cc1,Ki,Cannabinoid receptor 1 [1],9 nM
COc1ccccc1-c1nc(C(=O)NC2CCCCC2)cn1-c1ccc(Cl)cc1,Ki,Cannabinoid receptor 1 [1],95 nM
O=C(NC1CCCCC1)c1cn(-c2ccc(Cl)cc2)c(-c2ccccc2)n1,Ki,Cannabinoid receptor 1 [1],130 nM
Cc1c(C(=O)NN2CCCCC2)nn(-c2ccc(Cl)cc2Cl)c1-c1ccc(Cl)cc1 [RIMONABANT],Activity,Rattus norvegicus [3],6.5%
O=C(NC1CCCCC1)c1cn(-c2ccc(Cl)cc2)c(-c2ccc(F)cc2F)n1,Ki,Cannabinoid receptor 1 [1],36 nM
O=C(N[C@H]1CCCC[C@@H]1O)c1cn(-c2ccc(Cl)cc2)c(-c2ccccc2Cl)n1,Ki,Cannabinoid receptor 2,5300 nM
same,Activity,Rattus norvegicus [13],34%
same,Kb,Cannabinoid receptor 1 [2],7.1 nM
same,Ki,Cannabinoid receptor 1 [1],29 nM
same,concentration at 2 h,[14],110 nM
same,Cmax,[12],1640 nM
O=C(N[C@@H]1c2ccccc2C[C@@H]1O)c1cn(-c2ccc(Cl)cc2)c(-c2ccccc2Cl)n1,Ki,Cannabinoid receptor 2,5100 nM
same,Kb,Cannabinoid receptor 1 [2],9.2 nM
same,Ki,Cannabinoid receptor 1 [1],18 nM
O=C(N[C@H]1Cc2ccccc2[C@H]1O)c1cn(-c2ccc(Cl)cc2)c(-c2ccccc2Cl)n1 (racemic),Ki,Cannabinoid receptor 1 [1],17 nM
O=C(NC1CCCCC1)c1cn(-c2ccc(Cl)cc2)c(-c2ccc(Cl)cc2Cl)n1,Ki,Cannabinoid receptor 2,240 nM
same,Kb,Cannabinoid receptor 1 [2],18 nM
same,Ki,Cannabinoid receptor 1 [1],3.9 nM
same,Activity,Rattus norvegicus [15],inactive
same,Cmax,[12],50 nM
CCCCc1c(C(=O)N[C@H]2CCCC[C@@H]2O)nc(-c2ccccc2Cl)n1-c1ccc(Cl)cc1,Ki,Cannabinoid receptor 1 [1],10 nM
CCCc1c(C(=O)N[C@H]2CCCC[C@@H]2O)nc(-c2ccccc2Cl)n1-c1ccc(Cl)cc1,Ki,Cannabinoid receptor 2,2700 nM
same,Kb,Cannabinoid receptor 1 [2],1.4 nM
same,Ki,Cannabinoid receptor 1 [1],5.7 nM
O=C(N[C@H]1CCC[C@@H]1O)c1cn(-c2ccc(Cl)cc2)c(-c2ccccc2Cl)n1,Ki,Cannabinoid receptor 2,6300 nM
same,Activity,Rattus norvegicus [13],26%
same,Kb,Cannabinoid receptor 1 [2],9.7 nM
same,Ki,Cannabinoid receptor 1 [1],29 nM
same,concentration at 2 h,[14],330 nM
same,Cmax,[12],2110 nM
CN[C@@H]1CCCC[C@H]1NC(=O)c1cn(-c2ccc(Cl)cc2)c(-c2ccc(Cl)cc2Cl)n1,Ki,Cannabinoid receptor 1 [1],920 nM
O=C(N[C@@H]1CCC[C@H]1O)c1cn(-c2ccc(Cl)cc2)c(-c2ccccc2Cl)n1,Ki,Cannabinoid receptor 1 [1],75 nM
